In publication PMC3100183 (Biochemistry, 2011):
Read-outs that look alike come from different tables or passages of the source.

How the values were obtained:
[1] = system: 47 KDa protein in U937 cell membranes; assay type: binding; conditions: for Ki: read-out: Ki (95% Confidence Intervals), inhibition of 20-125I-14,15-EE8ZE-APSA photolabeling, U937 membranes, one-site competitive binding model
bovine coronary arteries [2] = conditions: for EC50: read-out: EC50, relaxation of bovine coronary artery rings, rings pre-constricted with U46619 (20 nM)
Method in brief: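 Left anterior descending bovine coronary artery rings, preconstricted with U46619 (20 nM). Relaxation expressed as %, with basal tension taken as 100% relaxation. Mean ± SEM, n=6–7.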

[3] = system: 79 orphan GPCRs overexpressed in HEK293T cells; experiment: Photolabeling of GPCRs overexpressed in HEK293T cells; assay type: binding; conditions: 1 nM photoprobe; 79 GPCRs of Table 2
Method in brief: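 HEK293T transiently transfected in 96-well format with N-terminal FLAG-tagged GPCRs (pMEX vector); expression confirmed by anti-FLAG flow cytometry. Lysed 30 min on ice (Tris pH 7.4, NaCl, NP-40, deoxycholate, protease inhibitors), sonicated. Lysates with 1 nM 125I photoprobe at 4°C, UV 15 min, SDS-PAGE, autoradiography. Vector-transfected HEK293T as blank; lysate from an equal number of U937 cells as positive control.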

[4] = system: EET binding site/receptor on U937 cell membranes; conditions: cited from earlier work
bovine coronary arteries [5] = conditions: cited from earlier work
[6] = U937 cell (mixed) membranes, 1 nM photoprobe

SMILES	Inhibition of photolabeling of the 47 KDa protein, in words [1, 6]	Ki [1]	also measured
CCCCCC1OC1CC=CCC=CCC=CCCCC(=O)O (stereo not drawn) [14,15-EET, 14,15-epoxyeicosatrienoic acid]	inhibited	8.28 nM	Inhibition of photolabeling of the 47 KDa protein, in words ([1]; U937 plasma membranes): inhibited; EC50 (bovine coronary arteries [2]): ~2000 nM
[N-]=[N+]=Nc1cccc(S(=O)(=O)NC(=O)CCCCCC/C=C\CCCCC2OC2CCCCC[125I])c1 (stereo not drawn) [20-^125I-14,15-EE8ZE-APSA]			Photolabeling of lysates of GPCR expressing HEK293T cells, in words [3]: No radiolabeled bands
CC(=O)N1CCN(c2ccc(OCC3COC(Cn4ccnc4)(c4ccc(Cl)cc4Cl)O3)cc2)CC1 (stereo not drawn) [ketoconazole]	partially inhibited		Inhibition of 20-125I-14,15-EE5ZE binding ([4]; 50 μM): 50%
Nc1ccc(S(=O)(=O)Nc2ccnn2-c2ccccc2)cc1 [sulfaphenazole]			Effect on 20-125I-14,15-EE5ZE binding, in words [4]: did not alter
CCCCCC1OC1CCCCCCC/C=C\CCCC(=O)O (stereo not drawn) [14,15-EE5ZE, 14,15-cis-epoxy-eicosa-5(Z)-enoic acid]		1100 nM	
CCCCCC=CCC=CCC(O)C(O)CC=CCCCC(=O)O (stereo not drawn) [8,9-DHET, 8,9-dihydroxyeicosatrienoic acid]	not inhibited		Effect on 20-125I-14,15-EE5ZE binding, in words [4]: not to displace
CCCCC/C=C\C[C@H]1O[C@H]1C/C=C\C/C=C\CCCC(=O)O [11,12-EET]	inhibited	11.2 nM	
Clc1ccc(COC(Cn2ccnc2)c2ccc(Cl)cc2Cl)c(Cl)c1 (stereo not drawn) [miconazole]	inhibited		Inhibition of photolabeling of the 47 KDa protein, in words ([1]; U937 cell (mixed) membranes, 1 nM photoprobe, listed as Miconazole): completely blocked; Effect on 14,15-EET-induced relaxations of bovine coronary arteries, in words (bovine coronary arteries [5]): blocked
CCCC(C(=O)OCCN(CC)CC)(c1ccccc1)c1ccccc1 [proadifen]			Effect on 20-125I-14,15-EE5ZE binding, in words [4]: did not alter; Effect on 14,15-EET-induced relaxations of bovine coronary arteries, in words (bovine coronary arteries [5]): did not alter
CCCCC/C=C\C/C=C\CC1OC1C/C=C\CCCC(=O)O (stereo not drawn) [8,9-EET]		444 nM	
CCCCC/C=C\C/C=C\C/C=C\C=C\C(=O)CCCC(=O)O [5-oxo-eicosatetraenoic acid]	not inhibited		
[N-]=[N+]=Nc1cccc(S(=O)(=O)NC(=O)CCCCCC/C=C\CCCCC2OC2CCCCCI)c1 (stereo not drawn) [20-I-14,15-EE8ZE-APSA, 20-iodo-14,15-epoxyeicosa-8Z-enoyl-3-azidophenylsulfonamide]			ED50 for relaxation of preconstricted bovine coronary arteries, in words (bovine coronary arteries [2]; compared with 14,15-EET): comparable to 14,15-EET; EC50 (bovine coronary arteries [2]): ~2000 nM
C#CCOc1ccccc1CCCCCC(=O)NS(C)(=O)=O [MS-PPOH]	partially inhibited		Ki ([4]; read-out: Ki, inhibition of 20-125I-14,15-EE5ZE binding): 1560 nM; Effect on 14,15-EET-induced relaxations of bovine coronary arteries, in words (bovine coronary arteries [5]): blocked
CCCCC[C@H](O)/C=C/[C@@H]1[C@@H](C/C=C\CCCC(=O)O)[C@H]2CO[C@@H]1C2 [U46619, 9-11-dideoxy-11α,9a-epoxymethano-prostaglandin F2α]	not inhibited		
C=CCN1CC[C@]23c4c5ccc(O)c4O[C@H]2C(=O)CC[C@@]3(O)[C@H]1C5 [naloxone]	not inhibited		
CCCCCC1SC1C/C=C\C/C=C\C/C=C\CCCC(=O)O (stereo not drawn) [14,15-Thiirane]	did not alter	> 10000 nM	Inhibition of photolabeling of the 47 KDa protein, in words ([1]; U937 cell (mixed) membranes, 1 nM photoprobe, listed as thiirane analog of 14,15-EET): not inhibited
